Measured values: article PMC10586715 (ACS chemical biology, 2023)
Peptide text beside a SMILES is read from it. * marks the point of attachment. Cbz = O=C(OCc1ccccc1)*

Legend:
[1] = molecular target: T1, sEH (Homo sapiens, UniProt P34913); assay: sEH degradation in HepG2 cells by immunoblot; assay type: cell-based; details: for effect of co-treatment on sEH degradation induced by 1a: co-treatment with 1a, immunoblot
T1 sequence (P34913 1-555): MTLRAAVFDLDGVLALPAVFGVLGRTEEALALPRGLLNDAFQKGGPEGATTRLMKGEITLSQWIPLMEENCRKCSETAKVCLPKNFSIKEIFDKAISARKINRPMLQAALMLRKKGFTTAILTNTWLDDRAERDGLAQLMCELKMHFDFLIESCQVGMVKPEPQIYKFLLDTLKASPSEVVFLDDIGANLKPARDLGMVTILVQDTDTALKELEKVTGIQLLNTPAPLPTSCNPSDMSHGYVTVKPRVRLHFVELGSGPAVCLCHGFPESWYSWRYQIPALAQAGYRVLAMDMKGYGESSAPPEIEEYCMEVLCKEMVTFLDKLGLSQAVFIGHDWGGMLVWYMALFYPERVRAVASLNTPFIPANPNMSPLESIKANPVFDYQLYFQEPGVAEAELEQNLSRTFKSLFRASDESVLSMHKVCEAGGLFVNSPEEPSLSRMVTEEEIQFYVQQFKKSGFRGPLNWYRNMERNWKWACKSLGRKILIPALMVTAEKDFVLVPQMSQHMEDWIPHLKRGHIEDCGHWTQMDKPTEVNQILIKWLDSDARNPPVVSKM

[2] = molecular target: T1, sEH; assay: Immunofluorescence colocalization of sEH with compartment markers; assay type: cell-based; details: co-treatment with 1a
Summary of the method: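 Fixed in 4% paraformaldehyde for 20 min, permeabilised with 0.02% Triton X-100, blocked 1 h at room temperature in 5% goat serum with 1% BSA. Mouse anti-sEH plus rabbit anti-LAMP2 at 4 °C overnight; Alexa Fluor 647/488 secondaries (1:500) for 1 h; DAPI 10 min. Imaged at 20x by high-content imaging, automated analysis. Colocalisation area normalised to cell count.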

[3] = system: EPHX2; assay: sEH transcription by qRT-PCR; assay type: cell-based, human
[4] = molecular target: T1, sEH; assay: sEH level in CRBN-knockout HEK293T cells; assay type: cell-based
Summary of the method: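 CRBN knockout HEK293T cells were maintained in high-glucose (4.5 g/L) DMEM with 10% fetal bovine serum, 100 units/mL penicillin and streptomycin.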

[5] = molecular target: T1, sEH; assay: Residual sEH hydrolase activity of treated HepG2 cells; assay type: cell-based; details: HepG2, 1 μM, 24 h

Molecule	effect of co-treatment on sEH degradation induced by 1a [1]	other results
CC(C)C[C@H](NC(=O)[C@H](Cc1ccccc1)NC(=O)c1cnccn1)B(O)O [BTZ, bortezomib]	slightly reversed the sEH degradation induced by 1a but higher concentrations failed to block	effect of co-treatment on sEH degradation induced by 1e and 2a ([1]; co-treatment with 1e or 2a): failed to block the degradation
CO/C1=C\C(C)=C\[C@@H](C)[C@@H](O)[C@@H](C)C/C(C)=C/C=C/[C@H](OC)[C@@H]([C@@H](C)[C@@H](O)[C@H](C)[C@@]2(O)C[C@@H](O)[C@H](C)[C@@H](C(C)C)O2)OC1=O [BafA1, bafilomycin A1]	blocked the degradation	effect of co-treatment on 1a-promoted sEH colocalization with LAMP2 [2]: reversed this trend
CC(C)C[C@@H](C=O)NC(=O)[C@H](CC(C)C)NC(=O)[C@H](CC(C)C)NC(=O)OCc1ccccc1 [MG132] (Cbz-Leu-Leu-Leu-aldehyde)	failed to block the degradation induced by PROTAC 1a and instead promoted sEH degradation	effect on transcription of sEH [3]: did not affect; effect on sEH level in CRBN-knockout cells [4]: neither 1a nor MG132 affect sEH level
NS(=O)(=O)OC[C@@H]1C[C@@H](n2ccc3c(N[C@H]4CCc5ccccc54)ncnc32)C[C@@H]1O [MLN4924]	blocked the sEH degradation	
N#Cc1ccc(COC[C@H]2O[C@@H](n3c(NCc4ccc(Cl)c(Cl)c4)nc4c(N)ncnc43)[C@H](O)[C@@H]2O)cc1 [VER155008]	failed to rescue the sEH degradation	
trans-4-[4-(3-trifluoromethoxyphenyl-1-ureido)-cyclohexyloxy]-benzoic acid [Compound 1]	counteract the degradation effect	sEH hydrolase activity after treatment [5]: only slight inhibition
